The source made the active and inactive calls. No cut-off for these calls is given here.

Here are results for 26 compounds from ChEMBL document CHEMBL4145627, “Expansion of cat-ELCCA for the Discovery of Small Molecule Inhibitors of the Pre-let-7-Lin28 RNA-Protein Interaction” (ACS Med Chem Lett, 2018).

One test has as its target T1, Protein lin-28 homolog A (Mus musculus, UniProt Q8K3Y3).
T1 sequence (Q8K3Y3 whole entry): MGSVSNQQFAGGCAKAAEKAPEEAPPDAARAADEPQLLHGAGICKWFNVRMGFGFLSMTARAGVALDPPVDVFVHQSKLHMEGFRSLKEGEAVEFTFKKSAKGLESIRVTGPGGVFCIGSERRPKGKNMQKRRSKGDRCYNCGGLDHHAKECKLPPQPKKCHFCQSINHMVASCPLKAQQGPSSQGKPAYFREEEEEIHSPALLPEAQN
The test is described as follows: (§1) Binding affinity to mouse N-terminal Halo-fused/biotin-labelled Lin28A expressed in Escherichia coli BL21(DE3) assessed as inhibition of protein interaction with pre-Let-7d microRNA measured after 1 hr by cat-ELCCA. The method in brief:
(§2)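 Biotinylated HaloTag-mLin28A (10 μL of 200 nM in storage buffer) immobilized on streptavidin plates overnight at 4 °C. TCO-pre-let-7d (200 nM in binding buffer) added with compound, 5% DMSO final, 1 h at 25 °C. Then mTet-HRP (750 nM) click for 1 h at 25 °C, washes, chemiluminescent read. CRCs were eight points, 3.3–120 μM.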

Test [1] has as its target T2, Protein lin-28 homolog A (Mus musculus) (UniProt Q8K3Y3).
T2 sequence (whole entry): T1 sequence (Q8K3Y3 whole entry)
Described as §1. The method in brief: as §2

Test [2] addresses Endoribonuclease Dicer (Homo sapiens) (UniProt Q9UPY3). Put plainly: Binding affinity to dicer (unknown origin) assessed as inhibition of dicer-meditated pre-let-7d microRNA maturation at 100 uM by electrophoretic mobility shift assay. The method in brief: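 Dicer-mediated pre-let-7d maturation tested with compound at 100 μM; samples run with and without Dicer; procedure cited to earlier work.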
A general note: A gel shift assay detects complexes by their altered migration in electrophoresis.

The target in test [3] is T2, Protein lin-28 homolog A (Mus musculus). Put plainly: Binding affinity to mouse N-terminal Halo-fused/biotin-labelled Lin28A expressed in Escherichia coli BL21(DE3) assessed as inhibition of protein interaction with pre-Let-7a microRNA at 20 to 50 uM by electrophoretic mobility shift assay.
Test [4] has the same target. Put plainly: Binding affinity to mouse N-terminal Halo-fused/biotin-labelled Lin28A expressed in Escherichia coli BL21(DE3) assessed as inhibition of protein interaction with microRNA at 20 to 50 uM by electrophoretic mobility shift assay.
In test [5] the target is T3, Protein lin-28 homolog B (Homo sapiens) (UniProt Q6ZN17).
T3 sequence (whole entry): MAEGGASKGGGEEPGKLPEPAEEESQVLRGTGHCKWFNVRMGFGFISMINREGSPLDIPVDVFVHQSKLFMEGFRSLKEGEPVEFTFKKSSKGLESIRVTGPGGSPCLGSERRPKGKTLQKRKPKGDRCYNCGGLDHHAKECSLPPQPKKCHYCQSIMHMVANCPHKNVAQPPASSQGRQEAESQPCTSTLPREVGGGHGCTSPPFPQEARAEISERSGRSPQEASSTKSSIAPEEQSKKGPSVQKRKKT
Put plainly: Binding affinity to human N-terminal Halo-fused/biotin-labelled Lin28B expressed in Escherichia coli BL21(DE3) assessed as inhibition of protein interaction with pre-Let-7d microRNA measured after 1 hr by cat-ELCCA. An outline of the steps:
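Human Lin28B, cloned from A549 cDNA as a HaloTag fusion, expressed in E. coli (IPTG 500 μM, overnight 37 °C), Ni-NTA purified, biotinylated with Biotin-PEG7-HaloTag ligand (10 equiv, overnight 4 °C), immobilized on streptavidin plates. TCO-labelled pre-let-7d plus compound in Tris binding buffer with ZnCl₂ and β-mercaptoethanol, 5% DMSO final, 25 °C 1 h. Bound RNA detected by mTet-HRP click chemistry and chemiluminescence. IC50 from curves.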

Test [6] concerns the target T2, Protein lin-28 homolog A (Mus musculus). Put plainly: Binding affinity to mouse N-terminal Halo-fused/biotin-labelled Lin28A expressed in Escherichia coli BL21(DE3) assessed as inhibition of protein interaction with pre-Let-7d microRNA by electrophoretic mobility shift assay.
In test [7] the target is Eukaryotic translation initiation factor 4E/Eukaryotic translation initiation factor 4E-binding protein 1 (Homo sapiens) (UniProt P06730+Q13541). Put plainly: Inhibition of eIF4E-4E-BP1 (unknown origin) interaction at 100 uM by cat-ELCCA. Format: protein assay. An outline of the steps: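 Counter-screen: eIF4E–4E-BP1 interaction read by cat-ELCCA with compound at 100 μM; assay setup cited to earlier work.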

In test [8] the target is T2, Protein lin-28 homolog A (Mus musculus). Put plainly: Binding affinity to mouse N-terminal Halo-fused/biotin-labelled Lin28A expressed in Escherichia coli BL21(DE3) at 18.7 to 75 uM by surface plasmon resonance analysis. The method in brief: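 SPR on BioCap chip with biotinylated HaloTag-Lin28A immobilized at 2,300 RU. Running buffer: 50 mM Tris pH 7.6, 150 mM NaCl, 1 mM β-ME, 5% glycerol, 0.05% Tween-20, 1 mM ZnCl₂, 5% DMSO. Analytes at 75, 37.5, 18.7 μM, injected 50 μL at 50 μL/min; regeneration between cycles.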

Test [9] in a line: Binding affinity to synthetic biotinylated pre-let-7d microRNA at 6.25 to 100 uM by surface plasmon resonance analysis. An outline of the steps: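 SPR with biotinylated pre-let-7d immobilized at 2,300 RU on BioCap chip. Analytes at 100, 50, 25, 12.5, 6.25 μM, injected 30 μL at 30 μL/min; regeneration between cycles.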

Chain of Endoribonuclease Dicer (Homo sapiens) (Q9UPY3 whole entry): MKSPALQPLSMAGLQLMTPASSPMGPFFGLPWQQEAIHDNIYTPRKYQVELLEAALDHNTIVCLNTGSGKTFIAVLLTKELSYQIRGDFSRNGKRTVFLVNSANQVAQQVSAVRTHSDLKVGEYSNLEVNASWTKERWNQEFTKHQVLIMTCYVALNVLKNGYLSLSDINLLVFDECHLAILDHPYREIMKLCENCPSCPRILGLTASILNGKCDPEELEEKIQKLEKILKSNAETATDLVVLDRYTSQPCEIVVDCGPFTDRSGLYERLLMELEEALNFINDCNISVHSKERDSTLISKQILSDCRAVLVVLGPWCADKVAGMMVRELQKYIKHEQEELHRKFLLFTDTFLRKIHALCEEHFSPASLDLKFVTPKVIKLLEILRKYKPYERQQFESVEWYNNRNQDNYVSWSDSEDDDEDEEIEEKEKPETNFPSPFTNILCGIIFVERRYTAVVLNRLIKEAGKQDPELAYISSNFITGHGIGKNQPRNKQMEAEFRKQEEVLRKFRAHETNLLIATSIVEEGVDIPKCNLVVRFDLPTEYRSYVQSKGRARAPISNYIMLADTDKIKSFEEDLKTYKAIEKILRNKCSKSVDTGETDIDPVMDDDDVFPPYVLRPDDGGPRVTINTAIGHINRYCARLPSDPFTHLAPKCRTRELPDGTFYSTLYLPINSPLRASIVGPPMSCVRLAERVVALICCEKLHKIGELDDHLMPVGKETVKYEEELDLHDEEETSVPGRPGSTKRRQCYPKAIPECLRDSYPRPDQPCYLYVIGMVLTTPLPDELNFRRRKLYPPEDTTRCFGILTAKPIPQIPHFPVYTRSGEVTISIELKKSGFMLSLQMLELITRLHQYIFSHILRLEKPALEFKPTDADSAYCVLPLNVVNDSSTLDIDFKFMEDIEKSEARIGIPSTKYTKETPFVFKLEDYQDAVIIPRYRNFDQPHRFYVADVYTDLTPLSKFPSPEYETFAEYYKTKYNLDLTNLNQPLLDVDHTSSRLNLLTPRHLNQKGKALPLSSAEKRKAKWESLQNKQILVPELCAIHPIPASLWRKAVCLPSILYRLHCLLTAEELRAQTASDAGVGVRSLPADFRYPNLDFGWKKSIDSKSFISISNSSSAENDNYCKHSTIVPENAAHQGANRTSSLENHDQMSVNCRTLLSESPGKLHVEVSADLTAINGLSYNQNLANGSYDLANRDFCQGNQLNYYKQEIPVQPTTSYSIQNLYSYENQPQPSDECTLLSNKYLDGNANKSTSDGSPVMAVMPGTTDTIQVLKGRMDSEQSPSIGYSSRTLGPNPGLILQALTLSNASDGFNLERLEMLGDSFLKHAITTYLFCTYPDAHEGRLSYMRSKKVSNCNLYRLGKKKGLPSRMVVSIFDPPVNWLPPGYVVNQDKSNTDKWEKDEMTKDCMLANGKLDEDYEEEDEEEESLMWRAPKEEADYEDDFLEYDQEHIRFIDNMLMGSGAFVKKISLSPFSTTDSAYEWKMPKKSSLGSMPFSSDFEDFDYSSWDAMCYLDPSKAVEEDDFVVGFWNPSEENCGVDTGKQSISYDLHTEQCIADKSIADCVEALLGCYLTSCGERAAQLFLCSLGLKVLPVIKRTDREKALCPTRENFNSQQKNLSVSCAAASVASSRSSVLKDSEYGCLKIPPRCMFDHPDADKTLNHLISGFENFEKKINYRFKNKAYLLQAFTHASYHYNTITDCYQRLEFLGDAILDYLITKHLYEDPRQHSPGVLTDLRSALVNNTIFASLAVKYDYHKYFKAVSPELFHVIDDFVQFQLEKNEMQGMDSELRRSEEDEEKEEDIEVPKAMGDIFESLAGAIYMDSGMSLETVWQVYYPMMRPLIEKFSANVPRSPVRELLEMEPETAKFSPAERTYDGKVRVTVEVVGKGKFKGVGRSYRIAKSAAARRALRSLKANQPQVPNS
Chain of Eukaryotic translation initiation factor 4E/Eukaryotic translation initiation factor 4E-binding protein 1 (Homo sapiens) (P06730 2-217 limits assumed): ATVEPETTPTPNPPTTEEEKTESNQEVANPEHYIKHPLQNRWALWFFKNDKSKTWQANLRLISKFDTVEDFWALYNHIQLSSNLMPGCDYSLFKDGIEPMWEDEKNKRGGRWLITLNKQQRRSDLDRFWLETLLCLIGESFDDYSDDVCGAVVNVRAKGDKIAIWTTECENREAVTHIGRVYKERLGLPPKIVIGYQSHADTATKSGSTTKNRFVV
Chain of Eukaryotic translation initiation factor 4E/Eukaryotic translation initiation factor 4E-binding protein 1 (Homo sapiens) (Q13541 2-118 partner limits assumed): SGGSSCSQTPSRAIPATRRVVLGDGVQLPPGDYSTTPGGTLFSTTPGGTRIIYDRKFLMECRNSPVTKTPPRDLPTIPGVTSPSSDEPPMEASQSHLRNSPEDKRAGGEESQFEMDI

Usually IC50 stands for the concentration needed to halve the response being measured. For the compound `COc1ccc(S(=O)(=O)Nc2ccccc2NS(=O)(=O)c2ccc(OC)cc2)cc1`, the IC50 at Protein lin-28 homolog A amounted to 16.7 µM.

With `Cc1ccc(S(=O)(=O)Nc2ccccc2NS(=O)(=O)c2ccc(C)c(Cl)c2)cc1Cl`, the IC50 at Protein lin-28 homolog A was determined as 2.3 µM.

`O=S(=O)(Nc1ccccc1NS(=O)(=O)c1ccc(Cl)cc1)c1ccc(F)cc1`: the IC50 on Protein lin-28 homolog A stood at 27.3 µM.

With `Cc1ccc(S(=O)(=O)Nc2ccc(C)cc2NS(=O)(=O)c2ccc(F)cc2)cc1`, the half-maximal inhibitory concentration (IC50) on Protein lin-28 homolog A turned out to be 11.7 µM.

Take `Cc1ccc(S(=O)(=O)Nc2ccc(C)cc2NS(=O)(=O)c2ccc(C)cc2)cc1`: the IC50 at Protein lin-28 homolog A was found to be 14.1 µM.

Take `O=S(=O)(Nc1ccccc1NS(=O)(=O)c1ccc(Cl)cc1)c1ccc(Cl)cc1`: the IC50 at Protein lin-28 homolog A was found to be 27.5 µM.

For `O=C(Nc1ccccc1NC(=O)c1ccccc1)c1ccccc1`, in test [1], the inhibition result was “inactive”.

Regarding `Cc1ccc(S(=O)(=O)Nc2ccc(C)cc2NS(=O)(=O)c2cccc(C(F)(F)F)c2)cc1`, the inhibition entry in [2] was “inactive”. The concentration for half-maximal inhibition (IC50) at Protein lin-28 homolog A was 10.4 µM. The inhibition entry in test [3], in test [4], in test [5] and in test [6] was “Active” in each case.

For the compound `O=S(=O)(Nc1ccccc1NS(=O)(=O)c1ccccc1)c1ccccc1`, the IC50 at Protein lin-28 homolog A is 32.2 µM.

In the case of `Cc1ccc(S(=O)(=O)Nc2ccc(F)cc2NS(=O)(=O)c2ccc(C)c(Cl)c2)cc1Cl`, the IC50 at Protein lin-28 homolog A came out at 3.7 µM.

For `CC(=O)Nc1ccc(S(=O)(=O)Nc2ccccc2NS(=O)(=O)c2ccc(NC(C)=O)cc2)cc1`, the IC50 at Protein lin-28 homolog A was determined as 62.5 µM.

Turning to `COc1ccc(S(=O)(=O)Nc2ccccc2NS(=O)(=O)c2ccc(F)cc2)cc1`, the IC50 on Protein lin-28 homolog A was determined as 17.2 µM.

Consider `O=S(=O)(Nc1ccccc1NS(=O)(=O)c1cccc(Cl)c1)c1cccc(Cl)c1`, for which the IC50 at Protein lin-28 homolog A is 5.7 µM.

On to `O=S(=O)(Nc1ccccc1NS(=O)(=O)c1cccc(Cl)c1)c1ccc(F)cc1`, for which the IC50 on Protein lin-28 homolog A stood at 10.8 µM.

In the case of `O=S(=O)(c1ccccc1)N1CCN(S(=O)(=O)c2ccccc2)c2ccccc21`, the inhibition result in [1] was “inactive”.

With `O=S(=O)(Nc1ccccc1NS(=O)(=O)c1ccc(F)cc1)c1ccc(F)cc1`, the IC50 on Protein lin-28 homolog A came to 28.3 µM.

For the compound `O=S(=O)(Nc1ccccc1NS(=O)(=O)c1cccc(Br)c1)c1ccc(F)cc1`, the IC50 at Protein lin-28 homolog A was 16.2 µM.

With `Cc1ccc(NS(=O)(=O)c2ccc(F)cc2)c(NS(=O)(=O)c2ccc(F)cc2)c1`, the IC50 at Protein lin-28 homolog A was found to be 16.2 µM.

In the case of `Cc1ccc(NS(=O)(=O)c2ccccc2)c(NS(=O)(=O)c2ccccc2)c1`, the IC50 on Protein lin-28 homolog A was determined as 28.8 µM.

On to `O=S(=O)(Nc1ccccc1NS(=O)(=O)c1ccc(Br)cc1)c1ccc(Br)cc1`, for which, on Protein lin-28 homolog A, the IC50 turned out to be 17.5 µM.

Consider `Cc1ccc(S(=O)(=O)Nc2ccc(F)cc2NS(=O)(=O)c2ccc(C)cc2)cc1`, for which the inhibition entry in [2] and in [7] was “inactive” in each case. The IC50 on Protein lin-28 homolog A is 8.3 µM. In addition, the inhibition entry in [3], in test [4], in test [5] and in test [6] was “Active” throughout. Also, in [8], the result was Active. Moreover, the outcome in test [9] was inactive.

On to `Cc1ccc(NS(=O)(=O)c2ccc(Cl)cc2)c(NS(=O)(=O)c2ccc(Cl)cc2)c1`, for which the IC50 at Protein lin-28 homolog A stood at 28.4 µM.

On to `O=S(=O)(Nc1cccc(NS(=O)(=O)c2ccccc2)c1)c1ccccc1`, for which the inhibition entry in test [1] was “inactive”.

`Nc1ccccc1NS(=O)(=O)c1ccccc1`: in test [1], the inhibition result is “inactive”.

Consider `Cc1ccc(NS(=O)(=O)c2cccc(Cl)c2)c(NS(=O)(=O)c2cccc(Cl)c2)c1`, for which, at Protein lin-28 homolog A, the 50% inhibitory concentration (IC50) is 4.3 µM.

For `O=S(=O)(Nc1ccccc1NS(=O)(=O)c1ccc(F)cc1)c1ccccc1`, the IC50 on Protein lin-28 homolog A was 13.9 µM.
